In brackets after ≈: the same amount, converted by molar mass. Activity calls are given as the source filed them.
What was measured:
[1] = test system: Yersinia pseudotuberculosis YPIII; test: Inhibition of T3S in Yersinia pseudotuberculosis YPIII expressing yopE-luxAB at 1.56 uM after 3 hrs by luciferase reporter gene assay
Outline: (§1)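 Strain YPIII pIB102 (yopE-luxAB) grown overnight at room temperature in BHI with 5 mM EGTA and 20 mM MgCl2 (calcium depletion), adjusted to OD600 0.088–0.095. Compound added from DMSO at 1.56–200 µM final (eight concentrations). Shaken 1 h at room temperature, then 2 h at 37 °C. Decanal added and light emission read immediately. Triplicates, repeated at least three times.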

[2] = test system: Yersinia pseudotuberculosis YPIII; test: Inhibition of T3S in Yersinia pseudotuberculosis YPIII expressing yopE-luxAB at 3.13 uM after 3 hrs by luciferase reporter gene assay; outline: as §1
[3] = test system: Yersinia pseudotuberculosis YPIII; test: Inhibition of T3S in Yersinia pseudotuberculosis YPIII expressing yopE-luxAB at 6.25 uM after 3 hrs by luciferase reporter gene assay; outline: as §1
[4] = test system: Yersinia pseudotuberculosis YPIII; test: Inhibition of T3S in Yersinia pseudotuberculosis YPIII expressing yopE-luxAB at 12.5 uM after 3 hrs by luciferase reporter gene assay; outline: as §1
[5] = test system: Yersinia pseudotuberculosis YPIII; test: Inhibition of T3S in Yersinia pseudotuberculosis YPIII expressing yopE-luxAB at 25 uM after 3 hrs by luciferase reporter gene assay; outline: as §1
[6] = test system: Yersinia pseudotuberculosis YPIII; test: Inhibition of T3S in Yersinia pseudotuberculosis YPIII expressing yopE-luxAB at 50 uM after 3 hrs by luciferase reporter gene assay; outline: as §1
[7] = test system: Yersinia pseudotuberculosis YPIII; test: Inhibition of T3S in Yersinia pseudotuberculosis YPIII expressing yopE-luxAB at 100 uM after 3 hrs by luciferase reporter gene assay; outline: as §1
[8] = test system: Yersinia pseudotuberculosis YPIII; test: Inhibition of T3S in Yersinia pseudotuberculosis YPIII expressing yopE-luxAB at 200 uM after 3 hrs by luciferase reporter gene assay; outline: as §1
[9] = target: Tyrosine-protein phosphatase YopH (Yersinia pseudotuberculosis serotype I (strain IP32953)) (UniProt P08538); test: Inhibition of YopH in Yersinia pseudotuberculosis YPIII expressing yopE-luxAB treated 3 hrs before substrate addition measured after 15 mins by microplate reader
Sequence of Tyrosine-protein phosphatase YopH (Yersinia pseudotuberculosis serotype I (strain IP32953)) (P08538 whole entry): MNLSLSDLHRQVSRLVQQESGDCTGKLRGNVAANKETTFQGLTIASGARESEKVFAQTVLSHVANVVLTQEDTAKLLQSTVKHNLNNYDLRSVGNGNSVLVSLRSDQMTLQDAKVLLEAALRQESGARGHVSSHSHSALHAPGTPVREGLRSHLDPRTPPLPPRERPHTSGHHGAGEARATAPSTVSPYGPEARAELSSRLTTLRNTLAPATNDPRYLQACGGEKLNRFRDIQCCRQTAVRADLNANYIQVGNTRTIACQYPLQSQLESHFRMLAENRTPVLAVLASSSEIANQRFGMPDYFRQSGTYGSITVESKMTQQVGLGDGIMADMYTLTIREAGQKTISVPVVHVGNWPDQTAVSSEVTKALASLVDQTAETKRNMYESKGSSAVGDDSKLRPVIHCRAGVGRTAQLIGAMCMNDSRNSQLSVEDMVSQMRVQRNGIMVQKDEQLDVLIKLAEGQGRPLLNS
Outline: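 Same calcium-depleted YPIII pIB102 cultures and compound exposure (1 h room temperature, then 2 h 37 °C). An aliquot of the bacterial suspension was mixed with 25 mM p-nitrophenyl phosphate, 40 mM MES pH 5.0, 1.6 mM DTT. Incubated 15 min at 37 °C, quenched with 1 M NaOH, absorbance read at 405 nm. Triplicates, repeated at least three times.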

[10] = test system: Yersinia pseudotuberculosis; test: Antibacterial activity against Yersinia pseudotuberculosis expressing pIB102 at 50 uM after 23 hrs by broth dilution assay; type: functional, organism-based
Outline: (§2)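 Wild-type pIB102 grown overnight in LB at room temperature, diluted to OD600 = 0.1 in LB with 2.5 mM CaCl2. Compound added from DMSO stock to final 50 and 100 µM. Incubated at 37 °C with absorbance at 595 nm read over 23 h.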

Escherichia coli [11] = test: Antibacterial activity against Escherichia coli DH5[alpha] at 50 uM after 23 hrs by broth dilution assay; type: functional, organism-based
Outline: (§3)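 Overnight LB culture of E. coli DH5α grown at 37 °C, diluted to OD600 0.1 in LB with 2.5 mM CaCl2; compound added from DMSO stock to final 50 or 100 µM. Incubated at 37 °C with absorbance at 595 nm followed over 23 h.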

[12] = test system: Yersinia pseudotuberculosis; test: Antibacterial activity against Yersinia pseudotuberculosis expressing pIB102 at 100 uM after 23 hrs by broth dilution assay; type: functional, organism-based; outline: as §2
Escherichia coli [13] = test: Antibacterial activity against Escherichia coli DH5[alpha] at 100 uM after 23 hrs by broth dilution assay; type: functional, organism-based; outline: as §3
Chlamydia trachomatis = test: Antibacterial activity against Chlamydia trachomatis infected in human HeLa 229 cells after 35 hrs by fluorescence microscopy; type: functional
Outline: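 HeLa 229 monolayers infected with C. trachomatis serovar L2, MOI 0.3; compounds diluted in RPMI 1640 with 10% FCS, 2 mM L-glutamine, 8 µg/mL gentamicin (DMSO final 1%) added 1 h post-infection at 50, 25, 12.5, 6.25, 3.13 µM. 35 h at 37 °C, 5% CO2; methanol fixation, immunostaining, fluorescence microscopy at 200×. MIC = lowest concentration with no intracellular inclusions; duplicates, ≥3 occasions.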

[14] = Cytotoxicity against human HeLa 229 cells assessed as cell viability at 50 uM after 28 hrs using resazurin staining by fluorescence microscopy; type: cell-based; conditions: read-out: Activity
Outline: (§4)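 HeLa 229 viability measured at 50 and 25 µM using resazurin added 4 h before read-out; cell-free wells with medium plus compound exclude chemical reduction of resazurin. Scored relative to DMSO control, plus microscopic scoring; non-toxic defined as at least 70% viability versus control. Triplicates, repeated at least three times.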

[15] = Cytotoxicity against human HeLa 229 cells assessed as cell viability at 25 uM after 28 hrs using resazurin staining by fluorescence microscopy; type: cell-based; conditions: read-out: Activity; outline: as §4
[16] = test system: Yersinia pseudotuberculosis; test: Antibacterial activity against Yersinia pseudotuberculosis expressing pIB102 infected in mouse J774 cells assessed as inhibition of bacteria-induced cell death at 50 uM after 14 hrs using calcein AM staining by fluorescence microscopy; type: functional, organism-based
Outline: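 J774A macrophages (4 × 10^4 cells/well) grown 24 h in DMEM/10% FCS/gentamicin. Wild-type pIB102 grown in LB plus kanamycin overnight at room temperature, diluted 1/10 in DMEM, shaken 1 h at room temperature then 2 h at 37 °C. Added at OD600 = 0.002 with compound (25, 50, 100 µM final; DMSO <0.5%). Incubated 14 h, 37 °C, 5% CO2. CalceinAM 40 min, fluorescence 485/535 nm; uninfected cells = 100% viability.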

Escherichia coli [17] = test: Antibacterial activity against Enterotoxigenic Escherichia coli infected in mouse J774 cells assessed as inhibition of bacteria-induced cell death at 25 to 100 uM after 14 hrs using calcein AM staining by fluorescence microscopy; type: functional, organism-based
Outline: (§5)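 J774A macrophages (4×10⁴/well, DMEM with 10% FCS, gentamicin 3 µg/mL, 24 h at 37 °C, 5% CO2) washed with PBS, then given fresh DMEM with compound plus bacteria (OD600 0.002), final 25, 50, 100 µM, DMSO below 0.5%. ETEC grown overnight in LB at 37 °C, diluted and grown 3 h. 14 h at 37 °C, 5% CO2; CalceinAM 40 min, fluorescence 485/535 nm, confirmed by microscopy; uninfected cells = 100% viability; gentamicin 5 µg/mL rescue control.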

J774 = test: Cytotoxicity against mouse J774 cells at 25 to 100 uM after 14 hrs using calcein AM staining by fluorescence microscopy; type: cell-based; conditions: j774, 14 h; outline: as §5

Structure (SMILES)	inhibition [1] [%]	inhibition [2] [%]	inhibition [3] [%]	inhibition [4] [%]	inhibition [5] [%]	inhibition [6] [%]	inhibition [7] [%]	inhibition [8] [%]	inhibition [9]	Activity [10]	Activity (Escherichia coli [11])	Activity [12]	Activity (Escherichia coli [13])	MIC (Chlamydia trachomatis)	viability at 28 h, 50 µM [14] [%]	viability at 28 h, 25 µM [15] [%]	inhibition [16]	inhibition (Escherichia coli [17])	Activity (J774)
COc1cc(C(=O)N/N=C/c2ccc(O)c(O)c2O)cc(OC)c1OC	-10	11	14	19	31	50	58	62	inactive	inactive	inactive	inactive	inactive						
CCN(CC)c1ccc(/C=N/NC(=O)c2ccc(OC)c(OC)c2)c(O)c1		14	14	29	44	66	66	56	inactive	inactive	inactive	inactive	inactive						
COc1cc(Br)cc(/C=N/NC(=O)Cc2ccccc2)c1O	10	18	12	15	9	22	57	65		inactive	inactive	inactive	inactive	inactive	33	58			
CC(C)(C)c1cc(/C=N/NC(=O)c2cccc(C(F)(F)F)c2)c(O)c(C(C)(C)C)c1		-10	3	7	6	9	11	2		inactive	inactive	inactive	inactive				inactive	inactive	Non-toxic
O=C(N/N=C/c1cc(Br)ccc1O)c1ccncc1	-8	14	13	24	43	87	95	98		inactive	inactive	inactive	inactive				Active		Non-toxic
O=C(Cc1ccccc1)N/N=C/c1cc(Br)ccc1O	15	4	10	7	15	26	39	50		inactive	inactive	inactive	inactive	50 µM (≈ 16.7 µg/mL)	74	75			
Cc1ccc(C(=O)N/N=C/c2cc(C(C)(C)C)ccc2O)cc1	13	6	14	18	20	17	24	25		inactive	inactive	inactive	inactive	50 µM (≈ 15.5 µg/mL)	79	80			
O=C(N/N=C/c1ccc(Cl)cc1O)c1ccncc1	5	-1	3	4	27	84	96	95		inactive	inactive	inactive	inactive	inactive	67	72			
O=C(N/N=C/c1cc(Br)ccc1O)c1ccccc1Cl	10	10	10	13	11	38	58	61		inactive	inactive	inactive	inactive	50 µM (≈ 17.7 µg/mL)	60	77			
O=C(N/N=C/c1cccc(F)c1O)c1ccc([N+](=O)[O-])cc1	1	7	2	4	19	28	20	59		inactive	inactive	inactive	inactive	50 µM (≈ 15.2 µg/mL)	72	75			
NC(=O)C(=O)N/N=C/c1c(O)cc(O)cc1O	-1	5	17	17	26	51	63	64	inactive	inactive	inactive	inactive	inactive						
COc1ccc(Br)c(/C=N/NC(=O)c2ccncc2)c1O		9	18	18	27	54	77	35	inactive	inactive	inactive	inactive	inactive						
CC(C)(C)c1ccc(O)c(/C=N/NC(=O)Cc2ccccc2)c1	9	13	9	4	10	26	20	25		inactive	inactive	inactive	inactive	inactive	79	83			
